Measurements gathered from unrelated publications.
Compare with care: the assays were run in different laboratories.
Target: LIM domain kinase 1 (LIMK1, Homo sapiens, UniProt P53667)

`Nc1ncc(-c2nc(N3CCOCC3)nc(N3CCOCC3)n2)c(C(F)F)n1` has a remaining binding of 86% (binding; competition with immobilised ligand; 10 µM).
`Cn1cc(-c2cc(F)cc(N3CCn4c(cc5c4CCCC5)C3=O)c2CO)cc(Nc2ccc(N3CCN(C4COC4)CC3)cn2)c1=O` gave an inhibition of 2% (enzyme activity; inhibitor; 0.1 µM).
The remaining activity of `CC(C)(C)c1cc(C=C(C#N)C#N)cc(Br)c1O` is reported as 98.5% (enzyme activity; inhibitor; 0.5 µM).
The inhibition of `Cn1cc(-c2cccc(N3CCc4c(sc5c4CC(C)(C)C5)C3=O)c2CO)cc(Nc2ccncn2)c1=O` is reported as 9% (enzyme activity; inhibitor; 1 µM).
`N#CC1(c2ccccn2)CCN(Cc2cc(C(=O)O)c(=O)n3ccccc23)CC1` has a remaining binding of 100% (cell-free assay; competition with immobilised ligand; 1 µM).
`COc1cc(Nc2ncc(F)c(Nc3ccc4c(n3)NC(=O)C(C)(C)O4)n2)cc(OC)c1OC` gave an inhibition of 85% (binding; competition with immobilised ligand; 10 µM).
`Cn1cncc1[C@](O)(COc1ccc(C#N)cc1-c1ccc(OC(F)(F)F)cc1)c1ccc(C#N)cc1` gave a remaining binding of 89% (cell-free assay; competition with immobilised ligand; 1 µM).
`COc1ncccc1-c1cnn2ccc(N3CCN(C(=O)OC(C)C)CC3)nc12` gave a remaining binding of 100% (binding; competition with immobilised ligand; 1 µM).
`O=c1[nH]c2ccccc2n1C1CCN(Cc2ccc(-c3[nH]c4cc5ncnc5cc4nc3-c3ccccc3)cc2)CC1` has a remaining signal of 110% (cell-free assay; 0.5 µM).
`Cc1nn(C)cc1-c1nc2c(N3CCN(Cc4ccc(Cl)cc4)CC3)c(Cl)cnc2[nH]1` gave a remaining binding of 58% (binding; competition with immobilised ligand; 1 µM).
